Sampled rows, rich in hits. Any-hit rate of the full collection: about 12%.
b-catenin transl = modulators of beta-catenin nuclear translocation; actives 0.3% (n = 190,000); HeLa beta-catenin nuclear translocation, immunofluorescence imaging; AID 1665; nuclear translocation activity, % at 5 µM;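 active means nuclear translocation activity above 50% at 5 µM, with a well cell count of 50 or more; inconclusive means wells under 50 cells across six images, flagged as toxic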;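 further: per-cell ratio of nuclear to cytoplasmic median beta-catenin stain intensity; plate controls were DMSO negative control for no effect and GSK-3 inhibitor IX positive control for full effect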
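System: HeLa cells, endogenous beta-catenin; compound dosing: 5 µM primary single dose, 0.1% DMSO, 0.02–20 µM confirmation series; incubation: 24 h compound exposure at 37°C, 5% CO2; signal: beta-catenin immunofluorescence imaging with DAPI; evaluation: % activation, nuclear-to-cytoplasmic median beta-catenin signal ratio per cell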
L major viab = Leishmania major promastigote growth inhibition; inhibition, % at 10 µM; Leishmania major promastigotes, resazurin fluorescence viability; actives 9% (n = 200,000); in the data active means inhibition above about 50%;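 further: promastigotes grown with compound for 44 hours at 28 °C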
CHOP inh = blocks CHOP induction under ER stress | inhibition, % at 10 µM | CHO-K1 CHOP-promoter luciferase, tunicamycin-induced, 15-18 h | actives 3.8% (n = 220,000);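 active means compounds that reduced the stress-induced luciferase reporter signal by more than about 70% of percent inhibition, limit read from the data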;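 further: 0% = tunicamycin plus vehicle and 100% = wells without tunicamycin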
MT stabilizer = microtubule stabilizers in HeLa cells | % tubulin-high responders, % at 10 µM | AID 2205 | HeLa tubulin immunostaining HCS, 24 h; share of cells brighter than vehicle mean+2SD | actives 0.83% (n = 200,000);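 active means plate Z-score above 3 for both tubulin-high and condensed-nucleus cell shares, with cell loss under 80%, at 10 µM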;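 further: anti alpha tubulin signal scored within the nucleus-defined area of each cell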
Autophagy HCS = alters autophagy in cells; calls only at 10 µM (by protocol); AID 463193; actives 0.98% (n = 190,000); MEF GFP-LC3 puncta imaging; test concentration mostly 10 µM;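 active means percentage of spot-positive cells more than 3 SD above its plate mean, without a fluorescence outlier flag or 80% toxicity; inconclusive means no clear call, values can overlap the other calls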;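 further: spot-positive cell cutoff set from DMSO-treated cells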
Dynein transport = blocks dynein driven cargo transport along microtubules; actives 0.47% (n = 220,000); 3617.4 mouse cells, GR-EGFP nuclear translocation imaging; test concentration mostly 20 µM; stimulated with dexamethasone, 1 µM; active compounds read low; z-score, hits read low;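 active means plate z-score of nuclear minus cytoplasmic receptor signal below a set negative limit, without overly bright fluorescence or cell loss, cut at about -3.5 in these data, passing the limit was not always enough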;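 further: z-score of nuclear minus cytoplasmic ring GR-EGFP intensity difference per well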
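Buffer or medium: tet-free, stripped-serum medium; reagent: dexamethasone at 1.0 µM final, 30 min; incubation: 48 h induction, 1 h compound, 30 min dex at 37 °C; measured by: formaldehyde fixation, Hoechst nuclear stain, 10x automated fluorescence imaging; read-out: nuclear-to-cytoplasmic GR-EGFP distribution per well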
Dynein inh conf = dynein cargo transport inhibition, confirmation. shares compounds with Dynein transport. 3617.4 GR-EGFP nuclear translocation imaging, dexamethasone-induced. calls only at 20 µM. actives 69% (n = 1,000);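 active means inhibition of receptor movement into the nucleus at or above a set limit in both runs, with normal cell brightness and cell count; inconclusive means limit reached in only one run, brightness and count normal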;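 further: dexamethasone at 1 µM final in well for 30 min; nuclear minus cytoplasmic GR-EGFP mean intensity difference in channel 2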
The depositor's hits bear a star; i = inactive; u = inconclusive; x = no result shown; + = active, no number.

SMILES | b-catenin transl | L major viab | CHOP inh | MT stabilizer | Autophagy HCS | Dynein transport | Dynein inh conf
Cc1ccc(C2=NOC(=O)/C2=C\C=C\c2ccccc2)cc1 | 3 | 100* | 90* | 6 | i | -5.6* | +
COc1cc(/C=C/[N+](=O)[O-])ccc1OCc1cccc(C(=O)O)c1 | 0 | -6 | 77* | 1 | i | -3.6* | +
Cc1cc(C2=CC(C)(c3cc(C)oc3C)Nc3nc(C(F)(F)F)nn32)c(C)o1 (stereo unspecified) | 0 | 3 | 61 | 4 | i | -6.1* | +
CCC(C)(C)c1ccc(OCCCC[n+]2cccc(C)c2C)c(C(C)(C)CC)c1 | 32 | x | 79* | x | x | -5.2* | i
Cc1ccc(NC(=O)COC(=O)CNC(=O)c2ccco2)cc1 | -1 | -1 | 3 | 3 | i | 1.5 | x
N#Cc1sc2nc(-c3cccs3)cc(-c3ccccc3)c2c1N | x | 1 | 27 | i | i | 1.4 | x
O=C(NCCC1=CCCCC1)C1CCN(C(=O)Cc2ccccc2)CC1 | 0 | -2 | -25 | 4 | i | 0.12 | x
COc1ccc(/C=C/C(=O)c2c(O)c(OC)c3occc3c2OC)cc1 | 0 | 39 | -62 | 4 | i | -4.7* | +
Cc1ccc(-c2nc3ccccc3[nH]2)cc1NC(=O)c1sc2cc(Cl)ccc2c1Cl | 1 | 36 | -21 | 3 | i | -0.01 | x
CC(C)CCn1c(=O)c2ccccc2n2c(CCl)nnc12 | 7 | 93* | -98 | 3 | i | -4.5* | +
O=C(OCC(=O)N1CCN(C(=O)c2ccco2)CC1)c1ccccc1OCc1ccc(Cl)cc1 | -3 | 29 | 3 | 4 | i | 2.3 | x
CCOc1ccc(C2C(C(=O)c3ccc(C)o3)=C(O)C(=O)N2CCCN(CC)CC)cc1 (stereo unspecified) | -1 | x | -15 | x | x | -0.68 | x
O=C(NCc1ccccn1)C1CCN(S(=O)(=O)N2CCCC2)CC1 | x | -3 | 6 | 3 | i | 3 | x
CCC1Oc2ccc(C)cc2N(CC(=O)N(Cc2cccnc2)Cc2ccc(C)o2)C1=O (stereo unspecified) | 0 | 100* | 21 | 2 | i | -3.7* | u
O=[N+]([O-])c1ccc(N/N=C/c2cn(Cc3ccc(F)cc3)c3ccccc23)nc1 | 0 | -4 | 12 | 5 | + | -5.4 | u
COc1cccc(NC(=O)CN2C(=O)COc3ccc(Cl)cc32)c1 | x | -3 | 17 | 6 | i | -0.57 | x
CC1=NN(c2ccccc2)C(=O)/C1=C/C=C/c1ccccc1 | 0 | 100* | 7 | 3 | i | -5.8* | +
COc1ccc(-c2nnc(Sc3nc4ccccc4o3)c3ccccc23)cc1 | -2 | 88* | i | 9 | i | -4.2* | +
Cc1ccccc1NC(=O)C(Cl)=C(Cl)Cl | 1 | 25 | -25 | 7 | i | -3.8* | +
COc1ccc2nc(/N=C/c3c(C)[nH]n(-c4ccc(C)cc4C)c3=O)sc2c1 | -1 | 0 | -3 | 3 | i | 0.53 | x
CC1CC(C)CN(CCCNC(=O)CCNC(=O)Cn2ccc3ccccc3c2=O)C1 (stereo unspecified) | x | -3 | 0 | 2 | i | 0.045 | x
Cc1cc(C2C(=O)C(C(=O)c3ccc(Cl)cc3)C(=O)CC2(C)C)on1 (stereo unspecified) | -8 | -2 | 6 | 3 | i | 0.69 | x
Cc1ccc(-c2cn3nc(-c4ccccc4)c(-c4ccccc4)nc3n2)cc1 | -1 | x | 7 | x | x | -4.6 | +
C(=C/c1ccnc2nc(SC/C=C/c3ccccc3)nn12)/c1ccccc1 | 0 | -4 | 49 | 1 | i | -0.71 | x
COc1cc(C(=O)NNC(=S)NC(=O)/C=C/c2ccccc2)cc(OC)c1OC | 2 | x | 8 | x | x | 1.1 | x
CCOC(=O)c1c(Cc2cccc(Cl)c2)c[nH]c1C | 3 | 4 | 39 | 2 | i | 1.4 | x
CC1=C/C(=N\NC(=O)c2ccccc2)CC1 | -1 | -3 | -6 | 2 | i | -0.041 | x
CCN(CC)c1ccc(/C=C2\CCC(/C=N/NC(=O)c3ccc(=O)n(C)c3)=C2N2CCOCC2)cc1 | -1 | 10 | 26 | 7 | + | -4.9 | +
CCCOc1ccc(C2c3c(oc4ccccc4c3=O)C(=O)N2CCCN2CCOCC2)cc1 (stereo unspecified) | x | 7 | -5 | 5 | i | -3.5 | x
O=c1c2ccccc2nc(/C=C/c2ccc([N+](=O)[O-])o2)n1CCCO | 6 | 101* | -21 | 3 | i | -5.6* | +
